Data: ChEMBL document CHEMBL2434966, “Novel N-4-piperazinyl-ciprofloxacin-chalcone hybrids: synthesis, physicochemical properties, anticancer and topoisomerase I and II inhibitory activity” (Eur J Med Chem, 2013)
In brackets after ≈: the same amount, converted by molar mass. Activity calls are given as the source filed them. The rule behind the calls is not given here.

Key:
[1] = target: T1, DNA topoisomerase 1 (Homo sapiens) (UniProt P11387); assay: Inhibition of human recombinant topoisomerase 1-mediated relaxation of supercoiled pBR322 DNA at 20 uM after 30 mins by agarose gel electrophoresis relative to control
T1 sequence (whole entry): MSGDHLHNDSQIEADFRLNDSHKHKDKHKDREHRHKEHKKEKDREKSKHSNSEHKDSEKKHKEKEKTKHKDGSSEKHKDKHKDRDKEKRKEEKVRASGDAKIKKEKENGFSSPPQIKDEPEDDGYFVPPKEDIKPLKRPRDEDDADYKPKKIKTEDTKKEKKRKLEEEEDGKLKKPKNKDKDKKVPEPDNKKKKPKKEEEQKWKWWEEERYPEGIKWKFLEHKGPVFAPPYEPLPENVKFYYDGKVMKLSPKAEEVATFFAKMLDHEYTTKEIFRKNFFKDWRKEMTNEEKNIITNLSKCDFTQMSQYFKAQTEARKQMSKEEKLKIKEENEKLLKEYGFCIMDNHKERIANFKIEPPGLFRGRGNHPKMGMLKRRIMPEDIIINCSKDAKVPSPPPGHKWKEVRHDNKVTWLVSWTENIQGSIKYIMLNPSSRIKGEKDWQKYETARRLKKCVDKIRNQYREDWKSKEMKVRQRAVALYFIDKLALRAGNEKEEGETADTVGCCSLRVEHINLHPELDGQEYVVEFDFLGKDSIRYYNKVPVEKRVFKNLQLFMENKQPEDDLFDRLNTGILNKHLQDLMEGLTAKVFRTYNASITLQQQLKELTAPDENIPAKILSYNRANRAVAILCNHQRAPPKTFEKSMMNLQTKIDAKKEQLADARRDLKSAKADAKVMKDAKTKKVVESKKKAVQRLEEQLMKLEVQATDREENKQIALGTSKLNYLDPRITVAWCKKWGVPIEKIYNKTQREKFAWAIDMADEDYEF
Outline: (§1)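 Recombinant human topo I (0.4 units) with 100 ng supercoiled pBR322, 37 °C for 30 min in Tris-HCl pH 7.9, 150 mM NaCl, 0.1% BSA, 1 mM spermidine, 5% glycerol. Compounds came from 20 mM DMSO stocks, with matched DMSO in the enzyme-only control. Stopped with sarcosyl; 1% agarose/TAE gel, ethidium stain, UV densitometry. Camptothecin was the positive control.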

[2] = target: DNA topoisomerase 2-alpha (Homo sapiens) (UniProt P11388); assay: Inhibition of human topoisomerase 2alpha-mediated relaxation of supercoiled pBR322 DNA at 100 uM after 30 mins by agarose gel electrophoresis relative to control
Chain of DNA topoisomerase 2-alpha (Homo sapiens) (P11388 whole entry): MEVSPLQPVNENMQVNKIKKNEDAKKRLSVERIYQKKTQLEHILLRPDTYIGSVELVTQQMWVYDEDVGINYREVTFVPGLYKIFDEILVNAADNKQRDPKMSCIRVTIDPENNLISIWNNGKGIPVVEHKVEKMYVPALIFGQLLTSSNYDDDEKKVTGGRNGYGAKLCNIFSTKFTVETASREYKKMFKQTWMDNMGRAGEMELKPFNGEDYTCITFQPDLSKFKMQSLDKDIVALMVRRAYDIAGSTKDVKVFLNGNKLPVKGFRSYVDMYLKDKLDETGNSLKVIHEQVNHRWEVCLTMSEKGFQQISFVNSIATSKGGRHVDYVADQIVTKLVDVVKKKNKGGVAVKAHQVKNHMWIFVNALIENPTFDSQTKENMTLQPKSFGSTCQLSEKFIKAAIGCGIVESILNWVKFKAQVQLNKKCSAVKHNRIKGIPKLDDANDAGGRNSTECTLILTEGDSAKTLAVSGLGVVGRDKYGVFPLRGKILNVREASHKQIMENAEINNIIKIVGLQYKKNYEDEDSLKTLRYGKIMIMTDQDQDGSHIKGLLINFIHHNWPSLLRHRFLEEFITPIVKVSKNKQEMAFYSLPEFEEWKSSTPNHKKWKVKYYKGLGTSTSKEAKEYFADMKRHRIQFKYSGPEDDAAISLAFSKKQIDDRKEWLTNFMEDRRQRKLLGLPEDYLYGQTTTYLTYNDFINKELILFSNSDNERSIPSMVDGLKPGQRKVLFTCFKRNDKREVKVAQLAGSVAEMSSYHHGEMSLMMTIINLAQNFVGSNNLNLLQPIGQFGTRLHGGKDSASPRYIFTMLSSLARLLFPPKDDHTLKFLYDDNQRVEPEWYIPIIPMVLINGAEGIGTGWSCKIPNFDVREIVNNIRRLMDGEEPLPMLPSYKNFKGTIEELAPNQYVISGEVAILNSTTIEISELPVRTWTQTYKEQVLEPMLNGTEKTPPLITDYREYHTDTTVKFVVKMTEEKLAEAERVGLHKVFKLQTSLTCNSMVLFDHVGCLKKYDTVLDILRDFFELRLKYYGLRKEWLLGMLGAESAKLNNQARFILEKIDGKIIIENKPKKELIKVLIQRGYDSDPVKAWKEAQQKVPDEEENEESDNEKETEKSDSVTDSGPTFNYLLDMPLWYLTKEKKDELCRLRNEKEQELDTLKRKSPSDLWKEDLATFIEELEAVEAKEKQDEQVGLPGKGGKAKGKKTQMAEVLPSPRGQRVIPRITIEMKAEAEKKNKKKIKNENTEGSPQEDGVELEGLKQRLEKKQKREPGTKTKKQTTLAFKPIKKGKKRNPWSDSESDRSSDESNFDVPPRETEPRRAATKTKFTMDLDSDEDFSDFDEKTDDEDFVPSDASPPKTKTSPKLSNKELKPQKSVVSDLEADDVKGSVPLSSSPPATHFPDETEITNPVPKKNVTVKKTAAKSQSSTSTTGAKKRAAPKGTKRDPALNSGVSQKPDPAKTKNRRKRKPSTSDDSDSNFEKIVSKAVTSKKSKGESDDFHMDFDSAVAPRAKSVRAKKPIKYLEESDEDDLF
Outline: (§2)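 Human topo IIα (1 unit) with 200 ng supercoiled pBR322 in Tris-HCl pH 7.9, 50 mM NaCl, 5 mM MgCl2, 1 mM EDTA, 1 mM ATP, BSA, 30 min at 30 °C. DMSO was matched in the enzyme-only control. Stopped with EDTA; 1% agarose/TAE gel, ethidium stain, supercoiled band quantified by UV imaging. Etoposide was the positive control.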

[3] = Aqueous solubility of the compound at pH 6.9 by UV spectroscopic analysis; type: physicochemical; conditions: aqueous solution
Outline: (§3)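 Excess solid (10 mg) shaken in buffer at pH 6.9 or 7.8, 37 °C. The filtrate was diluted into the linear calibration range and dissolved drug measured by UV absorbance at λmax 272 nm. Values are the average of at least three agreeing independent measurements.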

[4] = target: T1, DNA topoisomerase 1 (Homo sapiens); assay: Inhibition of human recombinant topoisomerase 1-mediated relaxation of supercoiled pBR322 DNA at 100 uM after 30 mins by agarose gel electrophoresis relative to control; outline: as §1
[5] = Aqueous solubility of the compound at pH 7.8 by UV spectroscopic analysis; type: physicochemical; conditions: aqueous solution; outline: as §3
[6] = Octanol-phosphate buffer partition coefficient, log P of the compound after 5 hrs by shake-flask method; type: physicochemical
Outline: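 Shake-flask method: 100 µL of 0.2 mg/mL stock diluted into 1.9 mL phosphate buffer pH 7.4 plus 2 mL mutually saturated n-octanol, protected from light. Vortexed 3 min, shaken 5 h at 25 °C. Both phases assayed by UV at 272 nm; log P = log([octanol]/[aqueous]), run in triplicate.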

[7] = system: HCT-116; assay: Growth inhibition of human HCT116 cells at 10^-5 M after 48 hrs by sulforhodamine B assay; type: functional, cell-based
Outline: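 NCI 60-cell-line primary screen. Single concentration of 10^-5 M, 48 h incubation. End point by sulforhodamine B protein staining read spectrophotometrically. Reported as percent growth of treated cells relative to untreated control cells.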

[8] = target: DNA topoisomerase 2-alpha (Homo sapiens) (UniProt P11388); assay: Inhibition of human topoisomerase 2alpha-mediated relaxation of supercoiled pBR322 DNA at 20 uM after 30 mins by agarose gel electrophoresis relative to control; outline: as §2
[9] = system: NCI-H522; assay: Growth inhibition of human NCI-H522 cells at 10^-5 M after 48 hrs by sulforhodamine B assay; type: functional, cell-based
Outline: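 NCI 60-cell-line primary one-dose screen. Cells were exposed to a single 10^-5 M concentration for 48 h. The end point was sulforhodamine B protein staining, read spectrophotometrically. Results are reported as percent growth of treated cells relative to untreated control cells.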

[10] = target: T1, DNA topoisomerase 1 (Homo sapiens); assay: Inhibition of human topoisomerase 1-mediated unwinding of pHOT1 plasmid DNA up to 1000 uM after 30 mins by agarose gel electrophoresis
Outline: (§4)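 pHOT1 plasmid (100 ng) was first relaxed with excess human topo I (3 units) for 30 min at 37 °C in Tris-HCl pH 7.9. Variable compound amounts were then added for a further 30 min at 37 °C. Stopped with EDTA; 1% agarose/TAE gel at 15 V for 15 h, ethidium stain, supercoiled DNA quantified. m-AMSA was the positive control.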

[11] = target: T1, DNA topoisomerase 1 (Homo sapiens); assay: Inhibition of human topoisomerase 1-mediated unwinding of pHOT1 plasmid DNA after 30 mins by agarose gel electrophoresis; outline: as §4

| SMILES | inhibition [1] [%] | inhibition [2] [%] | solubility [3] [µg/mL] | inhibition [4] [%] | solubility [5] [µg/mL] | logP at 5 h [6] | inhibition [8] [%] | inhibition [10] | inhibition [11] | growth inhibition (GI) [7] | growth inhibition (GI) [9] |
| --- | --- | --- | --- | --- | --- | --- | --- | --- | --- | --- | --- |
| COc1ccc(/C=C/C(=O)c2ccc(NC(=O)CN3CCN(c4cc5c(cc4F)c(=O)c(C(=O)O)cn5C4CC4)CC3)cc2)cc1 | 25.3 | 84.3 | 2.98 (≈ 4.77 µM) | 67.6 | 2.42 (≈ 3.87 µM) | 0.684 | 49.6 | inactive |  | Active | Active |
| Cc1ccc(/C=C/C(=O)c2ccc(NC(=O)CN3CCN(c4cc5c(cc4F)c(=O)c(C(=O)O)cn5C4CC4)CC3)cc2)c(C)c1 | 11 | 78.9 | 2.12 (≈ 3.4 µM) | 85.1 | 2.07 (≈ 3.32 µM) | 1.47 | 29.4 |  |  |  |  |
| O=C(CN1CCN(c2cc3c(cc2F)c(=O)c(C(=O)O)cn3C2CC2)CC1)Nc1ccc(C(=O)/C=C/c2ccc(Cl)cc2)cc1 | 0.4 | 27.7 | 2.77 (≈ 4.4 µM) | 67.5 | 2.23 (≈ 3.54 µM) | 0.47 |  |  |  | Active | Active |
| O=C(CN1CCN(c2cc3c(cc2F)c(=O)c(C(=O)O)cn3C2CC2)CC1)Nc1ccc(C(=O)/C=C/c2cccc(Cl)c2)cc1 | 3.1 | 52.9 | 34.4 (≈ 54.7 µM) | 68.8 | 29.7 (≈ 47.3 µM) | 0.302 | 24.6 |  |  |  |  |

Second part, led by results:

| inhibition [1] [%] | inhibition [2] [%] | solubility [3] [µg/mL] | inhibition [4] [%] | solubility [5] [µg/mL] | logP at 5 h [6] | inhibition [8] [%] | inhibition [10] | inhibition [11] | SMILES | growth inhibition (GI) [7] | growth inhibition (GI) [9] |
| --- | --- | --- | --- | --- | --- | --- | --- | --- | --- | --- | --- |
| 2.5 | 9 | 0.75 (≈ 1.15 µM) | 73.2 | 0.68 (≈ 1.04 µM) | 1.46 |  |  |  | COc1ccc(/C=C/C(=O)c2ccc(NC(=O)CN3CCN(c4cc5c(cc4F)c(=O)c(C(=O)O)cn5C4CC4)CC3)cc2)cc1OC |  |  |
| 11.1 | 82.8 | 30.7 (≈ 47.9 µM) | 90.5 | 27.4 (≈ 42.9 µM) | -0.0812 | 8.8 |  |  | O=C(CN1CCN(c2cc3c(cc2F)c(=O)c(C(=O)O)cn3C2CC2)CC1)Nc1ccc(C(=O)/C=C/c2cccc([N+](=O)[O-])c2)cc1 |  |  |
|  |  |  |  |  |  |  |  | Dose-dependent effect | COc1cc(NS(C)(=O)=O)ccc1Nc1c2ccccc2nc2ccccc12 |  |  |
| 4.2 | 66.7 | 2.45 (≈ 3.89 µM) | 70.8 | 2.12 (≈ 3.37 µM) | 1.29 | 21.3 |  |  | O=C(CN1CCN(c2cc3c(cc2F)c(=O)c(C(=O)O)cn3C2CC2)CC1)Nc1ccc(C(=O)/C=C/c2ccccc2Cl)cc1 |  |  |
| 25.9 | 85.7 | 2.66 (≈ 4.17 µM) | 91.3 | 2.24 (≈ 3.51 µM) | 0.562 | 43.8 | inactive |  | O=C(CN1CCN(c2cc3c(cc2F)c(=O)c(C(=O)O)cn3C2CC2)CC1)Nc1ccc(C(=O)/C=C/c2ccc3c(c2)OCO3)cc1 |  |  |
